Measured values from ChEMBL document CHEMBL1123888, “Aldosterone antagonists. 2. Synthesis and biological activities of 11,12-dehydropregnane derivatives” (J Med Chem, 1987).
Activity calls are given as the source filed them. No cut-off for these calls is given here.

Legend:
[1] = target: T1, Mineralocorticoid receptor (Rattus norvegicus) (UniProt P22199); test: Relative binding affinity to the rat mineralocorticoid receptor determined in rat renal cytosol using [3]Ald as ligand
T1 sequence (whole entry): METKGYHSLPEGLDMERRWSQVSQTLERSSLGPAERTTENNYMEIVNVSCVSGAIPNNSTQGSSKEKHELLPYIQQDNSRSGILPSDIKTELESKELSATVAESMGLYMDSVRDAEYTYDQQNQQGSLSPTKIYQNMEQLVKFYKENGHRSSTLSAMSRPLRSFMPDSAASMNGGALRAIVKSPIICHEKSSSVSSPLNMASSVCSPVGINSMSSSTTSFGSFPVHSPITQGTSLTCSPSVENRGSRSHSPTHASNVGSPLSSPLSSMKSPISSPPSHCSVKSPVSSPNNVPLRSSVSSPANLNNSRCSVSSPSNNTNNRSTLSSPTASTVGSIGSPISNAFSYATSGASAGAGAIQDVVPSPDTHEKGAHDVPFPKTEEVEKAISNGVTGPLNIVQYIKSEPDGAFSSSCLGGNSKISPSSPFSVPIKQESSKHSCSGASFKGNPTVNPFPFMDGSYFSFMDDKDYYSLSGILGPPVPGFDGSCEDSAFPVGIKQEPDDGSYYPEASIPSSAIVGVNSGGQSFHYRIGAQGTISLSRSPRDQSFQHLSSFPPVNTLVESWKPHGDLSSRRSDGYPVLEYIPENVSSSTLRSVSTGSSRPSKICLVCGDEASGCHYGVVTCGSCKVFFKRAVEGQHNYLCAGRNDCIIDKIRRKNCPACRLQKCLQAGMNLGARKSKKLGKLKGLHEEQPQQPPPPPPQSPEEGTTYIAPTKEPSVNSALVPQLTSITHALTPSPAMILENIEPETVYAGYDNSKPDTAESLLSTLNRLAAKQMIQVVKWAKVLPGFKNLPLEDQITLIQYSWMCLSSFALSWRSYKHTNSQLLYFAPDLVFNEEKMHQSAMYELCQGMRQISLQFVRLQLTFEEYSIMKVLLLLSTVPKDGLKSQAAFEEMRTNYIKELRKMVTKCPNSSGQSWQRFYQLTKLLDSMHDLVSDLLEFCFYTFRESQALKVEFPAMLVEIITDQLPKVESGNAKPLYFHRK
How it was run: (§1)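 Renal cytosol came from male Sprague-Dawley rats (4-8 weeks) adrenalectomized bilaterally 1 or 2 days earlier. It was incubated with various competitor concentrations and about 1 nM [3H]Ald for 42-48 h at 0 °C or 100-120 min at 25 °C. Bound and free steroid were separated by DCC.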

[2] = target: T1, Mineralocorticoid receptor (Rattus norvegicus); test: Antagonist activity against Mineralocorticoid receptor after subcutaneous administration in Male Sprague Dawley rats; (+) =positive; format: functional, organism-based; settings: filed as antagonist
How it was run: (§2)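 Male rats were bilaterally adrenalectomized (bioassay modified from Kagawa). Ald (1 µg/kg) was given sc, immediately followed by test compound in sesame oil sc or orally. Urine was collected from 2 to 6 h after steroid. Potency came from the urinary Na/K ratio of sample versus control, with 95% confidence limits.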

[3] = target: T1, Mineralocorticoid receptor (Rattus norvegicus); test: Antagonist activity against Mineralocorticoid receptor after oral administration in Male Sprague Dawley rats; (-) = negative; format: functional, organism-based; how it was run: as §2
[4] = target: T1, Mineralocorticoid receptor (Rattus norvegicus); test: Antagonist activity against Mineralocorticoid receptor after po administration in Male Sprague Dawley rats; (-) = negative; format: functional, organism-based; how it was run: as §2
[5] = target: T1, Mineralocorticoid receptor (Rattus norvegicus); test: Relative binding affinity against mineralocorticoid receptor determined in rat renal cytosol using [3]Ald as ligand; how it was run: as §1
Rattus norvegicus = organism: Rattus norvegicus; test: Displacement of [3H]promegestone from progestin receptor of rat uterine cytosol at 0 degree Centigrade
How it was run: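 Uteri from estradiol-primed rats supplied the cytosol. It was incubated with various competitor concentrations and about 1 nM [3H]promegestone for 16-20 h at 0 °C. Bound and free steroid were separated by DCC. RBA (progesterone = 100%) = 100 × ratio of the 50%-inhibition concentrations of standard and competitor.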

[6] = target: T2, Androgen receptor (Rattus norvegicus) (UniProt P15207); test: Relative anti-androgenic activity as suppressive effect on weight increase of ventral prostate in castrated immature rats given testosterone propionate; format: functional; settings: Prostate gland
T2 sequence (whole entry): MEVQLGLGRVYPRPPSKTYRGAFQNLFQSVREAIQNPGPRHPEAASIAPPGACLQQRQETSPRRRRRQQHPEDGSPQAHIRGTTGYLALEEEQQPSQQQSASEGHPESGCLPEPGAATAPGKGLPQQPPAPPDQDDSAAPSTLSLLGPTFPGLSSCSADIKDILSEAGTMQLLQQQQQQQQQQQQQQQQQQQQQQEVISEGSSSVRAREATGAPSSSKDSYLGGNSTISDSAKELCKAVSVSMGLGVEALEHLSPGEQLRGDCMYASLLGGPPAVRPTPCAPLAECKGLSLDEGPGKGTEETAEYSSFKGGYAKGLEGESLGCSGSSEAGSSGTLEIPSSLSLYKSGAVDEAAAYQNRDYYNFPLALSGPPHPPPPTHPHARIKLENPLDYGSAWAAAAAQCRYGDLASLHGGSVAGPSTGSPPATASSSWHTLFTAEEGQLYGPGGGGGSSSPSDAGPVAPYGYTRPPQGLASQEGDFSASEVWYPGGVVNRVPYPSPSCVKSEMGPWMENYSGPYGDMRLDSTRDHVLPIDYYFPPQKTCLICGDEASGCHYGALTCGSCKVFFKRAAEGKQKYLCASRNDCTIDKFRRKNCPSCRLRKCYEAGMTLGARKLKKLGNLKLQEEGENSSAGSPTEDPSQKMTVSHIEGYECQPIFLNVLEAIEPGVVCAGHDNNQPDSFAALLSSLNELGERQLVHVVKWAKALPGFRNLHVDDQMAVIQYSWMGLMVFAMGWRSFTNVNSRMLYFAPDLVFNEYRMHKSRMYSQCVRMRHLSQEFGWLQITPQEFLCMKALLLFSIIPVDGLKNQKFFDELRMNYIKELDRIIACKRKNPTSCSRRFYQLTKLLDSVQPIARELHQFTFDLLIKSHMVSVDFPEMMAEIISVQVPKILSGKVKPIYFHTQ
How it was run: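 Male Sprague-Dawley rats (3 weeks old) were castrated 3 days earlier. […] Suppression of accessory sex organ weight gain gave relative antiandrogenic activity.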

[7] = target: T1, Mineralocorticoid receptor (Rattus norvegicus); test: Relative anti-mineralocorticoid potency compared to Spironolactone after oral administration; format: functional, organism-based; how it was run: as §2
[8] = target: T1, Mineralocorticoid receptor (Rattus norvegicus); test: Relative binding affinity against Mineralocorticoid Receptor in Male Sprague-Dawley rats
How it was run: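 Renal cytosol from male Sprague-Dawley rats (4-8 weeks) adrenalectomized bilaterally 1 or 2 days earlier. Incubated with various competitor concentrations and about 1 nM [3H]aldosterone, for 42-48 h at 0 °C or 100-120 min at 25 °C. Charcoal (DCC) separation of bound and free.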

[9] = target: T1, Mineralocorticoid receptor (Rattus norvegicus); test: In vivo relative Mineralocorticoid activity in Male Sprague-Dawley rats; format: functional, organism-based
[10] = target: T1, Mineralocorticoid receptor (Rattus norvegicus); test: Agonist activity against Mineralocorticoid receptor after subcutaneous administration in Male Sprague Dawley rats; (+) =positive; format: functional, organism-based; settings: filed as agonist
[11] = target: T1, Mineralocorticoid receptor (Rattus norvegicus); test: Antagonist activity against Mineralocorticoid receptor after subcutaneous administration in Male Sprague Dawley rats; (-) = negative; format: functional, organism-based; how it was run: as §2
[12] = target: T1, Mineralocorticoid receptor (Rattus norvegicus); test: Relative potency compared to Aldosterone;Range is 53-97; format: functional
[13] = target: T3, Progesterone receptor (Rattus norvegicus) (UniProt Q63449); test: Relative binding affinity against progesterone receptor determined in rat […] cytosol using [3H]DHT as ligand
T3 sequence (whole entry): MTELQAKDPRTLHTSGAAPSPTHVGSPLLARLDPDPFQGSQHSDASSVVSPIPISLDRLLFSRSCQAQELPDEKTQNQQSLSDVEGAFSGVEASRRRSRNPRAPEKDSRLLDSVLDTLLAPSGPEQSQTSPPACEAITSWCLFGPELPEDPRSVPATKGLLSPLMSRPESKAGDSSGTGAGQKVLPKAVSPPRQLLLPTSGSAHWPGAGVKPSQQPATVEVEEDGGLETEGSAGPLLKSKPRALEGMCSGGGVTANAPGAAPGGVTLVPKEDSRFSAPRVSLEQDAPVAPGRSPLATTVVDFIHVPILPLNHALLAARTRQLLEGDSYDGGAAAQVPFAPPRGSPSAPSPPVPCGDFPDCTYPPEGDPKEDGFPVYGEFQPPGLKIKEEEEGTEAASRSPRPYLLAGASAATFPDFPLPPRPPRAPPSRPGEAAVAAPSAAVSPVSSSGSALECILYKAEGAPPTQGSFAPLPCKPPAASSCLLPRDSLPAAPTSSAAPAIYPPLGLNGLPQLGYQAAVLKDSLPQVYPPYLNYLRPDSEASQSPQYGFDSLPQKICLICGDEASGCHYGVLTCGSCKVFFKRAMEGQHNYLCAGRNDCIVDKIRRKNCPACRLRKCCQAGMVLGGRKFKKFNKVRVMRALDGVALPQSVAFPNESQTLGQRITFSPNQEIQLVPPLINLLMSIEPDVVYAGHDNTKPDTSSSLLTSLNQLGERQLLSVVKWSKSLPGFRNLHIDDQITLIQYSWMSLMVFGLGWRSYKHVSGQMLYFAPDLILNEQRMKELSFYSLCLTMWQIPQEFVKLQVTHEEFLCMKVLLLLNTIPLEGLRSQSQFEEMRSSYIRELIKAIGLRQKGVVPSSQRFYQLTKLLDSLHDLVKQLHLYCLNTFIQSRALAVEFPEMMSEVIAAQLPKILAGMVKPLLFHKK

[14] = target: T1, Mineralocorticoid receptor (Rattus norvegicus); test: Relative binding affinity against Mineralocorticoid receptor in Male Sprague-Dawley rats; how it was run: as §1
[15] = target: T1, Mineralocorticoid receptor (Rattus norvegicus); test: Agonist activity against Mineralocorticoid receptor after subcutaneous administration in Male Sprague Dawley rats; (-) = negative; format: functional, organism-based
[16] = target: T1, Mineralocorticoid receptor (Rattus norvegicus); test: Relative potency ompared to Aldosterone;Range 4-187; format: functional
[17] = target: T1, Mineralocorticoid receptor (Rattus norvegicus); test: Antagonist activity against Mineralocorticoid receptor was determined after subcutaneous administration in Male Sprague Dawley rats; format: functional, organism-based; how it was run: as §2
[18] = target: T1, Mineralocorticoid receptor (Rattus norvegicus); test: Agonist activity against Mineralocorticoid receptor was determined after subcutaneous administration in Male Sprague Dawley rats; (+) =positive; format: functional, organism-based; settings: filed as agonist
[19] = target: T1, Mineralocorticoid receptor (Rattus norvegicus); test: Relative potency compared to Aldosterone;Range is 72-216; format: functional

Q: What does the source list for `CC12CCC(=O)C=C1C=CC1C2C=CC2(C)C1CC[C@@]21CCC(=O)O1` (stereo partly specified)?
A: RBA [1]: 64%; Activity [2]: Antagonist; Activity [3]: inactive; Activity [4]: inactive; RBA [5]: 70%; RBA (Rattus norvegicus): 4.7%; Activity [6]: 1; Relative potency [7]: 2

Q: How did the RBA [8] turn out when `C[C@]12CC[C@H]3[C@@H](CCC4=CC(=O)CC[C@@]43C)[C@@H]1CC[C@@H]2C(=O)CO` was run?
A: 58%

Q: What about the Relative activity [9] of the same compound?
A: 1

Q: For `CC(=O)S[C@@H]1CC2=CC(=O)CCC2(C)C2C=CC3(C)C(CC[C@@]34CCC(=O)O4)C21` (stereo partly specified), which RBA [1] is on record?
A: 169%

Q: What about the Activity [10] of the same compound?
A: Agonist

Q: And the Activity [11]?
A: inactive

Q: And the RBA [5]?
A: 43%

Q: And the Relative potency [12]?
A: 53

Q: What about the RBA [13] of the same compound?
A: 14%

Q: How did the relative binding affinity (RBA) [14] turn out when `C[C@]12CC[C@@H]3C4CCC(=O)C=C4CC[C@H]3[C@@H]1CC[C@@H]2C(=O)CO` (stereo partly specified) was run?
A: 170

Q: What about the Relative activity [9] of the same compound?
A: 1.5

Q: How did the RBA [1] turn out when `CC12CCC(=O)C=C1[C@H]1C[C@H]1C1C2C=CC2(C)C1CC[C@@]21CCC(=O)O1` (stereo partly specified) was run?
A: 110%

Q: And the Activity [2]?
A: Antagonist

Q: What about the Activity [15] of the same compound?
A: inactive

Q: And the RBA [5]?
A: 88%

Q: What about the Relative potency [7] of the same compound?
A: 1.48

Q: And the RBA [13]?
A: 6.7%

Q: How did the RBA [1] turn out when `CC12C=CC(=O)C=C1C1CC1C1C2C=CC2(C)C1CC[C@@]21CCC(=O)O1` (stereo partly specified) was run?
A: 300%

Q: And the Activity [10]?
A: Agonist

Q: What about the Activity [11] of the same compound?
A: inactive

Q: And the RBA [5]?
A: 320%

Q: And the RBA (Rattus norvegicus)?
A: 11%

Q: What about the Relative potency [16] of the same compound?
A: 4

Q: With `CC12C=CC(=O)C=C1C=CC1C2C=CC2(C)C1C1CC1[C@@]21CCC(=O)O1` (stereo partly specified) as the compound, how does the RBA [1] read?
A: 200%

Q: And the Activity [17]?
A: inactive

Q: What about the Activity [18] of the same compound?
A: Agonist

Q: What about the RBA [5] of the same compound?
A: 160%

Q: And the Relative potency [19]?
A: 72

Q: And the RBA [13]?
A: 19%
